Like-named read-outs stand apart in the source and are kept apart here.
How the values were obtained:
[1] = molecular target: T1, Escherichia coli GUS (EcGUS) (Escherichia coli, UniProt P05804); experiment: EcGUS inhibition assay; format: biochemical; conditions: for percentage inhibition rate of EcGUS: compounds at 100 μM, pNPG as substrate; for inhibition at 100 µM: read-out: percentage inhibition rate of EcGUS
[2] = molecular target: T1, Escherichia coli GUS (EcGUS); experiment: Inhibition kinetics; format: biochemical; conditions: pNPG as substrate; for type of inhibition of EcGUS: Lineweaver-Burk plot
Method in brief: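 Recombinant EcGUS was expressed in E. coli BL21(DE3) carrying pET28a-EcGUS. The enzyme hydrolysed pNPG, and activity was read as para-nitrophenyl released. Test compound stocks were 10 mM in DMSO. pNPG and inhibitor concentrations were varied. Inhibition type came from where the regression lines intercept on Lineweaver-Burk plots, and Ki was then calculated. Runs were in triplicate, repeated twice, reported as mean ± SD.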

[3] = read-out: IC50 against EcGUS, pNPG 250 µM, PBS pH 7.4, 37 °C, 30 min

T1 sequence (P05804 whole entry): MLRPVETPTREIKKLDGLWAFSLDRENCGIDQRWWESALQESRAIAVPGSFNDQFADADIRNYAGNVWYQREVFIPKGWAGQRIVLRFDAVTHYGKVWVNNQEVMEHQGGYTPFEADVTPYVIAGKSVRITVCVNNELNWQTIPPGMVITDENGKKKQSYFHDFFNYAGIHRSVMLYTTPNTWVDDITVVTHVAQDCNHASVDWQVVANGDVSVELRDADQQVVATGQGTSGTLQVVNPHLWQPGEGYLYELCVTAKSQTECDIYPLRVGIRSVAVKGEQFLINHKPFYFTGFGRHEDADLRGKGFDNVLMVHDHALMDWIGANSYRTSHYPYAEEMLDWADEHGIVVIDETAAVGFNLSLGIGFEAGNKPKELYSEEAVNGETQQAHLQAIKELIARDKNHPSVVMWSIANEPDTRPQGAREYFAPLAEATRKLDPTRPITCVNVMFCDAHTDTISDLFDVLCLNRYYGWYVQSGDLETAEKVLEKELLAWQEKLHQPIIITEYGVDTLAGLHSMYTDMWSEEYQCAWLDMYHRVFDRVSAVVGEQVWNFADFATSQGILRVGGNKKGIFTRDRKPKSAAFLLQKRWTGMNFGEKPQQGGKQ

Molecule	IC50 [1, 3] [µM]	type of inhibition of EcGUS [2]	percentage inhibition rate of EcGUS [1] [%]	Ki ([2]; read-out: Ki (inhibition constant) against EcGUS) [µM]	IC50 [1] [µM]	inhibition at 100 µM [1] [%]
COc1ccc(CCO[C@@H]2O[C@H](CO)[C@@H](OC(=O)/C=C/c3ccc(O)c(OC)c3)[C@H](O[C@@H]3O[C@@H](C)[C@H](O)[C@@H](O)[C@H]3O)[C@H]2O)cc1O [martynoside]	14.3	mixed-type	–	–	–	–
acetylacteoside	–	mixed-type	–	–	–	–
C[C@@H]1O[C@@H](OC[C@H]2O[C@@H](OCCc3ccc(O)c(O)c3)[C@H](OC(=O)/C=C/c3ccc(O)c(O)c3)[C@@H](O)[C@@H]2O)[C@H](O)[C@H](O)[C@H]1O [forsythoside H]	22.2	–	–	–	–	–
CCOC(=O)/C=C/c1ccc(O)c(O)c1 [CAEE, caffeic acid ethyl ester]	7	competitive	97.1 ± 0.2	2.7	–	–
O=C(O)[C@@H](O)[C@H]1OC(=O)[C@H](O)[C@H]1O [DSL, D-glucaric acid-1,4-lactone, reference compound]	67.1	–	48.7 ± 1.2	–	–	–
C[C@@H]1O[C@@H](O[C@@H]2[C@@H](O)[C@H](OCCc3ccc(O)c(O)c3)O[C@H](COC(=O)/C=C/c3ccc(O)c(O)c3)[C@H]2O)[C@H](O)[C@H](O)[C@H]1O [isoacteoside]	–	mixed-type	–	–	8.8	77
C[C@@H]1O[C@@H](O[C@@H]2[C@@H](O)[C@H](OCCc3ccc(O)c(O)c3)O[C@H](CO)[C@H]2OC(=O)/C=C/c2ccc(O)c(O)c2)[C@H](O)[C@H](O)[C@H]1O [acteoside]	–	mixed-type	–	–	3.2	88 ± 2.2
COc1ccc(CCO[C@@H]2O[C@H](CO[C@@H]3OC[C@H](O)[C@H](O)[C@H]3O)[C@@H](OC(=O)/C=C/c3ccc(O)c(OC)c3)[C@H](O[C@@H]3O[C@@H](C)[C@H](O)[C@@H](O)[C@H]3O)[C@H]2O)cc1O [angoroside C]	> 100	–	–	–	–	–
C[C@@H]1O[C@@H](OC[C@H]2O[C@@H](OCCc3ccc(O)c(O)c3)[C@H](O)[C@@H](OC(=O)/C=C/c3ccc(O)c(O)c3)[C@@H]2O)[C@H](O)[C@H](O)[C@H]1O [isoforsythiaside]	7.6	mixed-type	–	–	–	–

Source: paper PMC7717682 (Journal of Enzyme Inhibition and Medicinal Chemistry, 2020)
